Reference: ChEMBL document CHEMBL1139436, “Quantitative structure-activity relationship of sesquiterpene lactones as inhibitors of the transcription factor NF-kappaB” (J Med Chem, 2004)

Legend:
[1] = biological target: T1, Nuclear factor NF-kappa-B complex (Homo sapiens) (UniProt Q00653+P19838+Q04206); test: (§1) Concentration required for complete inhibition of Nuclear factor kappa B DNA binding; type: protein-complex assay; design: unit not given here
Summary of the method: (§2)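 Jurkat T cells (RPMI 1640, 10% FCS, penicillin/streptomycin) pretreated 1 h with sesquiterpene lactone, first at 10, 20, 50, 100 μM, then 1–5 μM or 200–300 μM as needed. Stimulated 1 h with 200 U/mL TNF-α. Total extracts (Totex high-salt buffer) analysed by EMSA with ³²P-labeled NF-κB oligonucleotide, 25 min at room temperature. IC100 is the lowest tested level fully blocking binding; intermediate values assigned the higher level. Each experiment reproduced at least once.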

[2] = biological target: T1, Nuclear factor NF-kappa-B complex (Homo sapiens); test: as §1; type: protein-complex assay; summary of the method: as §2

T1 sequence (P19838 whole entry, looked up): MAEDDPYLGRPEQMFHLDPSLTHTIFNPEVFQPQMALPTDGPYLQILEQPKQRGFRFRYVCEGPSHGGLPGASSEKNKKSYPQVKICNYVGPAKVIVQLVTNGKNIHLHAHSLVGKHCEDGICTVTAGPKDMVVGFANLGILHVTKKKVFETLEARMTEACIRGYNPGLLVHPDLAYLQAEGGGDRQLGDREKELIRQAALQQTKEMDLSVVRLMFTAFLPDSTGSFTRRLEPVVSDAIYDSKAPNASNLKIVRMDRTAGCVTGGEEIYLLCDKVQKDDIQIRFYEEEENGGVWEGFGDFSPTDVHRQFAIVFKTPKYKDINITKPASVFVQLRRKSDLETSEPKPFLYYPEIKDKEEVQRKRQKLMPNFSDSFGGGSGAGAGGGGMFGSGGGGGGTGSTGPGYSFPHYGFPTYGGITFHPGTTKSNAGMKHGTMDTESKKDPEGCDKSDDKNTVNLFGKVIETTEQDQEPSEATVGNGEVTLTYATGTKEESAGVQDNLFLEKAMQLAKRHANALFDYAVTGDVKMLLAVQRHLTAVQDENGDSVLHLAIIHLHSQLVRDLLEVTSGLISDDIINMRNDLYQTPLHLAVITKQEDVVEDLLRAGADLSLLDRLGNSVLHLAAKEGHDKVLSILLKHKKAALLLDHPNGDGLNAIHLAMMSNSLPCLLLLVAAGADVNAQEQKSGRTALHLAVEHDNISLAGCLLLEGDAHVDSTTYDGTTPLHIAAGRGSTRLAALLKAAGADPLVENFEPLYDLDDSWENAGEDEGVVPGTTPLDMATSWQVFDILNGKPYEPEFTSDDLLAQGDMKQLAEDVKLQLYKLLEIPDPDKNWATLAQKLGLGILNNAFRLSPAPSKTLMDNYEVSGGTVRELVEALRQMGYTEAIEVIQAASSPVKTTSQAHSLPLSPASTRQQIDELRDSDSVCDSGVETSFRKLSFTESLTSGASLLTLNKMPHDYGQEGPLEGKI
T1 sequence (Q00653 whole entry, looked up): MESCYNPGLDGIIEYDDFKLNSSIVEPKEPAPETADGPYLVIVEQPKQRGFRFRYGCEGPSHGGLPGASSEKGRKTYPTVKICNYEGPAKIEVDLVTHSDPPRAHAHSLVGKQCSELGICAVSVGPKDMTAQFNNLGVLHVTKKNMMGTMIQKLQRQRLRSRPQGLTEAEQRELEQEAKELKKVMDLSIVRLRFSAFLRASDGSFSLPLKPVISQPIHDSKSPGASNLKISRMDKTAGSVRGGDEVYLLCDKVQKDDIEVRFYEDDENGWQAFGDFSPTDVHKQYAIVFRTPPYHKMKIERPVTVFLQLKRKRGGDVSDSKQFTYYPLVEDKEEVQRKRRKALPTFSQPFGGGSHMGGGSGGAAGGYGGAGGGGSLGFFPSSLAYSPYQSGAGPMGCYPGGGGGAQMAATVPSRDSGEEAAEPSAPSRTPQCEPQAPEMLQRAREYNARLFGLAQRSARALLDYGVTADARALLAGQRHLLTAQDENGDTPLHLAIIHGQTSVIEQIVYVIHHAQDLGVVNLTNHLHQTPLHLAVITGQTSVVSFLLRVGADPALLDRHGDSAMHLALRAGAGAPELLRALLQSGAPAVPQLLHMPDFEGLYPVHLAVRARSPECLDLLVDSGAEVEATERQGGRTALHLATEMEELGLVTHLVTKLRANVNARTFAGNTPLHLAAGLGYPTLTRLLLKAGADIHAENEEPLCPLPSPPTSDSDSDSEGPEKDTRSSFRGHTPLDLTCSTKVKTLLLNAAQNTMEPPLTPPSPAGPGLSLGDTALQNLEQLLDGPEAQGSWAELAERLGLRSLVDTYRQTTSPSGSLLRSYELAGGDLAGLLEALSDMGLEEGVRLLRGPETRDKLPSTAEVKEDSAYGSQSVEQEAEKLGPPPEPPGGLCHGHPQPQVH
T1 sequence (Q04206 whole entry, looked up): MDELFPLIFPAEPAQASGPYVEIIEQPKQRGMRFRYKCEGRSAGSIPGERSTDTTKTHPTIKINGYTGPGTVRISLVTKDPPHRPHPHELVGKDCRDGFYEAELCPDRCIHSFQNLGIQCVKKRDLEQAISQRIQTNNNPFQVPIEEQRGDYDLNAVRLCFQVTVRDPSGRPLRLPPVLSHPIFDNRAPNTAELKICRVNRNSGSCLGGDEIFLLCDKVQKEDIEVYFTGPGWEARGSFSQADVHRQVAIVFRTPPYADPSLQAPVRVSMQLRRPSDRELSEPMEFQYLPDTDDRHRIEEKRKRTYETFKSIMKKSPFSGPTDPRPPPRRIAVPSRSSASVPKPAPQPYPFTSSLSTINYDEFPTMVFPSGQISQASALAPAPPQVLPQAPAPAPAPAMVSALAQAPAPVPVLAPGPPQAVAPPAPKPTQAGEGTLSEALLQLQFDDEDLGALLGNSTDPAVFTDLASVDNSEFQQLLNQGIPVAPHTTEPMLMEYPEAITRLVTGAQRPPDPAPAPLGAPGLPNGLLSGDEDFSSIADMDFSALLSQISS

Row | pIC100 [1] | IC100 [2] | Structure (SMILES)
1 | -1.3 | 20 µM | C=C(C)C(=O)O[C@H]1C[C@@]2(C)OC(=CC2=O)/C(CO)=C\[C@H]2OC(=O)C(=C)[C@H]12
2 | -1.39 | 25 µM | C=C1C(=O)C[C@H]2C(=C)C(=O)O[C@@H]2/C=C(/COC(=O)C(C)C)CC[C@H]1OC
3 | -1.09 | 25 µM | C=C1C(=O)C[C@H]2C(=C)C(=O)O[C@@H]2/C=C(/COC(=O)C(C)C)CC[C@@H]1OC
4 | -2 | 100 µM | C=C1C(=O)O[C@@H]2/C=C(/COC(=O)C(C)C)CC/C=C(/CO)[C@H](O)C[C@@H]12
5 | -1.09 | 12.5 µM | C=C1C(=O)O[C@@H]2/C=C(/COC(=O)C(C)C)CC/C=C(/CO)C(=O)C[C@@H]12
6 | -1.69 | 50 µM | C=C1C(=O)O[C@H]2C/C(CO)=C\CC/C(COC(=O)C3(C)CO3)=C\C[C@H]12 (some centres not stated)
7 | -2.3 | 200 µM | C=C1C(=O)O[C@@H]2/C=C(/C)[C@]3(O)O[C@@](C)(C[C@@H]3OC)C[C@@H](OC(=O)C(C)C)[C@@H]12
8 | -1.69 | 50 µM | C=C1C(=O)O[C@H]2C/C(CO)=C\CC/C(COC(=O)C(C)CC)=C\C[C@H]12 (some centres not stated)
9 | -1 | 10 µM | C=C(C)C(=O)O[C@H]1[C@H]2C(=C)C(=O)O[C@@H]2/C=C(/C)CC/C=C(/C=O)[C@@H]1O
10 | -1.09 | 12.5 µM | C=C1C(=O)O[C@@H]2/C=C(/COC(=O)CC(C)C)CC/C=C(/CO)C(=O)C[C@@H]12 (stereo in doubt; 5)
11 | -1 | 20 µM | C=C1C(=O)O[C@@H]2/C=C(/C)CC/C=C(/C)C[C@@H](OC(=O)C=C(CO)CO)[C@@H]12
12 | -2 | 100 µM | C=C1C(=O)O[C@H]2C/C(CO)=C\CC/C(COC(=O)C(C)CO)=C\C[C@H]12 (some centres not stated)
13 | -0.69 | 5 µM | C=C(C)C(=O)O[C@H]1[C@H]2C(=C)C(=O)O[C@@H]2/C=C(/COC(C)=O)CC/C=C(/C=O)[C@@H]1O
14 | -1.69 | 50 µM | C=C1C(=O)O[C@H]2C/C(CO)=C\CC/C(COC(=O)C(C)(C)O)=C\C[C@H]12

Further lines, the molecule ahead of its results:

Row | Structure (SMILES) | pIC100 [1] | IC100 [2]
15 | C=C(C)C(=O)O[C@@H]1C[C@]2(C)CC[C@@](O)(O2)[C@@H](C)C[C@H]2OC(=O)C(=C)[C@H]12 | -2.3 | 200 µM
16 | C=C1C(=O)O[C@H]2C[C@]3(C)O[C@@H]3C[C@@H](OC(C)=O)C3=C[C@@H](OC3=O)[C@H]12 | -1 | 10 µM
17 | C=C(C)C(=O)O[C@@H]1C[C@]2(C)CC[C@@](OC)(O2)/C(C)=C\[C@H]2OC(=O)C(=C)[C@@H]21 | -2.3 | 200 µM
18 | C=C(C)C(=O)O[C@@H]1C[C@](C)(O)[C@@H]2C(=O)C=C(C)[C@@H]2[C@H]2OC(=O)C(=C)[C@@H]21 | -1.69 | 50 µM
19 | C=C1C(=O)O[C@@H]2[C@H]3C(C)=CC[C@H]3[C@](C)(O)C[C@H](O)[C@@H]12 | -2 | 100 µM
20 | C=C(C)C(=O)O[C@H]1C[C@@]2(C)OC(=CC2=O)C(=C)[C@@H](O)[C@H]2OC(=O)C(=C)[C@@H]21 | -1 | 10 µM
21 | C=C(C)C(=O)O[C@@H]1C[C@]2(C)CC[C@@](O)(O2)/C(C)=C\[C@H]2OC(=O)C(=C)[C@@H]21 | -1 | 50 µM
22 | C=C1C(=O)O[C@H]2[C@H]1CCC(C)=C1C(=O)[C@H]3O[C@@]3(C)[C@@H]12 | -0.69 | 5 µM
23 | C=C1C(=O)C=C2[C@H]1C[C@@H]1C(=C)C(=O)O[C@@H]1C[C@@H]2C | -1 | 10 µM
24 | C=C(C)C(=O)O[C@@H]1/C=C(/C=O)CCC[C@@]2(CO2)[C@H](O)[C@H]2OC(=O)C(=C)[C@@H]21 | -0.69 | 5 µM
25 | C=C(C)C(=O)O[C@@H]1C[C@@](C)(O)[C@@H]2C(=O)C=C(C)[C@@H]2[C@H]2OC(=O)C(=C)[C@@H]21 | -1.3 | 20 µM
26 | C=C1C(=O)O[C@@H]2[C@H]3C(C)=CC[C@H]3[C@](C)(O)C[C@H](OC(C)=O)[C@@H]12 | -1.3 | 20 µM
27 | C=C1C(=O)O[C@@H]2[C@H]3C(C)=C(Cl)C(=O)C3=C(C)CC[C@@H]12 | -1.3 | 20 µM
28 | C=C1C(=O)O[C@@H]2C[C@H](C)C3=CC(=O)[C@H](C)[C@@H]3C[C@H]12 | -1.69 | 50 µM
29 | C=C(C)C(=O)O[C@@H]1/C=C(/C=O)[C@H](OC)CCC(=C)[C@H](O)[C@H]2OC(=O)C(=C)[C@@H]21 | -1 | 10 µM
30 | C=C1C(=O)O[C@H]2[C@H]1[C@@H](OC(=O)/C(C)=C/C)C/C(C)=C\[C@@]1(OC)C=C(C)[C@@H]2O1 | -1 | 10 µM
31 | C=C(C)C(=O)O[C@H]1C[C@@]2(C)OC(=CC2=O)C(=C)[C@@H](Cl)[C@H]2OC(=O)C(=C)[C@@H]21 | -0.69 | 5 µM
